An excerpt weighted towards active compounds, which were near 1.6% of everything screened.
PABP polyA inh = blocks human PABP binding to poly(A) RNA | P11940 | 290,000 tested, 1% active | calls only at 35 µM | fluorescence polarization;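 also: calls also rest on retests at 20 µM and on dose response follow-up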
Target sequence (P11940 whole entry, looked up): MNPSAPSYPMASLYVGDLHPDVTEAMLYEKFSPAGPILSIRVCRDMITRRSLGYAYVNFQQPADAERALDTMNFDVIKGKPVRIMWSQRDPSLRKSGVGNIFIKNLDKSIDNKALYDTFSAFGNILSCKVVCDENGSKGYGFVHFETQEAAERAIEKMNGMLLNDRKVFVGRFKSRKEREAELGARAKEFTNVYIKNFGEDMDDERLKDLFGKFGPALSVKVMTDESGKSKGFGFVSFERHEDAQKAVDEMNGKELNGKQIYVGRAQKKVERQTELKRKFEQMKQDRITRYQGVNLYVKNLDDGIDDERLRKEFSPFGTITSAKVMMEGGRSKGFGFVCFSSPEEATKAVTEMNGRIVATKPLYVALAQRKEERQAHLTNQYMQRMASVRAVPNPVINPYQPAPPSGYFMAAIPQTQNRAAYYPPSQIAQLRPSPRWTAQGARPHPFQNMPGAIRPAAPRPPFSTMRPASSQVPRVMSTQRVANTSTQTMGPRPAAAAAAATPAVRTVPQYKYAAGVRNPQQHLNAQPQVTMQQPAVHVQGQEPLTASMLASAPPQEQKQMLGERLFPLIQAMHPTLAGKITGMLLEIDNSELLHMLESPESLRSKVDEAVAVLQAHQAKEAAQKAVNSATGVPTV
TCR CD3 inh = human TCR-CD3 binding inhibition. TAMRA-labeled TCR probe fluorescence, biochemical. 360,000 tested, 0.37% active. AID 651800. inhibition, % at 9.4 µM; in the data active = inhibition above about 19%;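 also: recombinant mutant TCR 2C K166C tagged with TAMRA read by polarization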
RBBP9 inh = human RBBP9 hydrolase inhibition; O75884; recombinant RBBP9, FP-Rh probe fluorescence polarization; inhibition, % at 7.94 µM; 220,000 tested, 0.2% active;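 active = inhibition above the campaign mean of all tested compounds plus 3 SD, cut at about 14% in these data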
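Measured by: FP readout at 525/598 nm; material: recombinant human RBBP9; also added: Serine-hydrolase probe FP-Rh, 375 nM pre-mixing; medium: Tris buffer pH 8.0, NaCl, Pluronic; replication: one well per compound; doses: one concentration, 7.94 µM nominal, 0.794% DMSO; timing: preincubation 30 min plus labeling 45 min at 25 °C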
PABP1 MLLE inh = inhibitors of microRNA-mediated deadenylation, human PABP1 MLLE binding. GST-MLLE / FITC-PAM2 fluorescence polarization. 360,000 tested, 0.36% active. inhibition, % at 20 µM. P11940; in the data active = inhibition above about 35%, passing the limit was not always enough
eIF4H FP inh = inhibitors of RNA binding by human eIF4H. eIF4H fluorescence polarization binding assay. 290,000 tested, 0.94% active. inhibition, % at 35 µM;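 also: calls also rest on retests at 20 µM and on dose response follow-up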
Numbers stand for hits; 0 = inactive; ? = inconclusive; - = not tested or not shown; + = active, no number. Unless noted, no rule for the calls is given here.

SMILES | PABP polyA inh | TCR CD3 inh | RBBP9 inh | PABP1 MLLE inh | eIF4H FP inh
CCCN1CCCCC(NC(=O)c2ccc3ccccc3c2)C1=O (stereo not given) | - | 0 | - | - | -
CCOc1cc(-c2cc(-c3ccc(C)cc3)nc(N)c2C#N)ccc1O | + | 0 | 0 | 0 | 57.5
Fc1ccc(CSc2ccc(-c3ccco3)nn2)cc1 | + | 0 | 0 | 0 | ?
COc1ccc(C(=O)N/N=C(\C)c2ccc3c(c2)C2C=CCC2C(c2ccccc2)N3)cc1 (stereo not given) | 0 | - | 0 | 0 | 0
COc1ccccc1Cc1c(-c2cccc(Br)c2)nc2ccc(C)cn12 | - | 0 | - | - | -
O=C(NCCc1ccccc1Cl)[C@@H]1CCCN1C(=O)[C@@H](NS(=O)(=O)c1ccc(F)cc1F)C1CCCCC1 | - | 0 | - | - | -
Cc1ccccc1C(=O)N=c1c(C#N)cc2c(=O)n3cccc(C)c3nc2n1Cc1ccco1 | 0 | - | 0 | - | 0
O=C(NC(=S)NNC(=O)c1ccccc1[N+](=O)[O-])c1ccccc1 | 0 | 0 | 0 | 0 | 0
O=C(C(NS(=O)(=O)c1cccs1)c1ccccc1)N1CCN(c2ccccc2)CC1 (stereo not given) | + | 0 | 0 | 0 | 64.3
COc1ccc(-c2nc(S(=O)(=O)c3ccccc3)c(N3CCCC3)o2)cc1 | - | 0 | - | 0 | -
C#CCN1C[C@@]2(O)CC[C@@H](O)[C@@H](OC)[C@@H]2[C@@]1(C)[C@H](O)CC=C(C)C | - | 0 | - | - | -
Cc1ccc(-c2csc3ncn(CC#N)c(=O)c23)cc1 | 0 | 0 | 0 | 0 | 0
Cn1nnc2c(C(N)=O)ncn2c1=O | 0 | 0 | 0 | 39.3 | 0
Cc1ccccc1-c1cc2nc(C)c(Cl)c(=O)n2[nH]1 | - | 0 | - | 0 | -
COc1cc(C2C3=C(Nc4nc(N)[nH]c(=O)c42)c2ccccc2C3=O)ccc1O (stereo not given) | + | 0 | 0 | 0 | 93.3
O=CNn1cnc2c(oc3nc(-c4ccccc4)cc(-c4ccco4)c32)c1=O | 0 | 0 | 0 | 0 | 51
C#CCN(C[C@H]1[C@H](OC(=O)Nc2c(C)noc2C)[C@H](OC(=O)Nc2c(C)noc2C)CN(C(=O)OC(C)C)N1C(=O)OC(C)C)S(=O)(=O)c1ccc(C)cc1 | - | 0 | - | - | -
CCCCCCCn1c(=N)n(CC(O)c2ccco2)c2ccccc21 (stereo not given) | 0 | 0 | 0 | 0 | 0
Cc1ccc(OCC(=O)Nc2ccc(S(=O)(=O)N(C)C3CCN(C)CC3)cc2)c(C)c1 | + | 0 | - | 0 | 0
COC(=O)c1sc(N2C(=O)C(O)=C(C(=O)c3ccc(C)o3)C2c2ccco2)nc1C (stereo not given) | + | 0 | - | 0 | 52
CCOC(=O)C1CSCCS(=O)(=O)N1Cc1ccccc1F (stereo not given) | - | 0 | - | - | -
Cc1cc(O)cc(=O)n1-c1cc(F)c(F)c(F)c1 | - | 0 | - | - | -
CCOC(=O)CSC1=C(C#N)C(c2ccccc2F)C(C(C)=O)=C(C)N1 (stereo not given) | ? | 0 | 0 | 0 | 50.4
Cc1ccc(NC(=S)N(CCCN2CCN(C)CC2)Cc2cccs2)cc1C | + | 0 | 0 | 0 | 0
CCc1ccc(NC(=O)NNC(=O)c2cc3ccccc3cc2O)cc1 | 0 | 0 | - | 0 | 0
SMILES | PABP polyA inh | TCR CD3 inh | RBBP9 inh | PABP1 MLLE inh | eIF4H FP inh
COc1ccc(CCNCC(=O)Nc2ccc(C)c(S(=O)(=O)N(C)C)c2)cc1 | + | 0 | 0 | 0 | +
O=C(O)CCCCCN1C(=O)/C(=C\c2ccc(-c3ccc(Cl)cc3)o2)SC1=S | + | 0 | 0 | 0 | 54
Cc1cc(N2CCN(C(=O)OC(C)(C)C)C[C@@H]2C)ccc1N1CCS(=O)(=O)CC1 | - | 0 | - | - | -
COc1ccc2c(c1)c1nc3ccccc3nc1n2Cc1ccc(OC(C)C)c(OC)c1 | + | 0 | 0 | 0 | 78.4
CC1CCc2c(sc(NC(=O)CCC(=O)O)c2C(=O)NC2CC2)C1 (stereo not given) | 0 | 0 | - | 40 | 0
CCCc1cc2c(O)ccc(O)c2c(=O)o1 | - | 0 | - | - | -
COc1cccc(CNC(=O)CCC2CCCN(C(=O)c3cccc4c(C)c(C)[nH]c34)C2)c1 (stereo not given) | + | 0 | 0 | 0 | 66.5
Cc1ccc(S(=O)(=O)NNC(=O)c2ccc(F)cc2)cc1 | 0 | 0 | - | 0 | 0
COc1cc(/C=C2\S/C(=N/S(=O)(=O)Cc3ccccc3)NC2=O)c([N+](=O)[O-])cc1OC | 0 | 0 | 0 | 0 | 0
Nc1nc(N=Nc2ccc(O)cc2)cc(=O)[nH]1 | - | 0 | - | 51.6 | -
CNCc1cc(C)n(-c2cc(S(=O)(=O)N3CCOCC3)ccc2N2CCCC2)c1C | - | 0 | - | 0 | -
CCn1cnc2c1c(=O)n(CC(=O)NCc1ccccc1)c(=O)n2Cc1ccccc1 | 0 | 0 | 0 | 0 | 0
CCC(C)Cn1c(C(C)O)nc2ccccc21 (stereo not given) | 0 | 0 | 0 | 0 | +
CCCc1n(CC(O)COCC2CC=CCC2)c2ccccc2[n+]1C (stereo not given) | + | 0 | 0 | 0 | 0
NC(=O)c1ccc(NC(=O)COC(=O)c2cc3c(s2)CCC3)cc1 | - | 0 | - | 0 | -
Cc1ccc(NCC(=O)c2ccc([N+](=O)[O-])cc2)cc1 | 0 | - | 0 | 0 | 0
CCN(CC)S(=O)(=O)c1ccc2c(c1)nc(SCn1nnc3ccccc3c1=O)n2CC | 0 | 0 | 0 | 43 | 0
Cc1ccc(-c2csc3ncn(CC#N)c(=O)c23)cc1C | + | 0 | - | 0 | 54.0
O=C(COC(=O)c1cccc(S(=O)(=O)N2CCc3ccccc3C2)c1)NCc1ccco1 | + | 0 | 0 | 0 | 87
CCCCNC(=O)C[C@H]1C[C@@]2(C(=O)OC)C(=C[C@H](COCc3ccccc3)O[C@@H]2C)N(Cc2ccc3c(c2)OCO3)C1=O | - | 0 | - | - | -
Cc1ccc(CSc2nnc(SCC(=O)N/N=C/C=C/c3ccco3)s2)cc1 | 0 | 0 | 0 | 0 | 0
c1ccc2nc3[nH]cnc3nc2c1 | 0 | 0 | 0 | 49 | 0
CCN(CC(O)CON=C1c2ccccc2-c2ccccc21)S(=O)(=O)c1ccc(C)cc1 (stereo not given) | + | 0 | 0 | 0 | 80.0
CCCCC(=O)NCc1ccc2c(c1)cc(C)n2C | 0 | 0 | 0 | 0 | 0
O=C(CCN1C(=O)/C(=C/c2ccccc2)SC1=S)NC1CCS(=O)(=O)C1 (stereo not given) | 0 | 0 | - | 0 | 0
SMILES | PABP polyA inh | TCR CD3 inh | RBBP9 inh | PABP1 MLLE inh | eIF4H FP inh
Cc1cc2c(c(=O)o1)[C@@]1(C(=O)N(C)c3ccccc31)C1=C(CC(C)(C)OC1=O)O2 | - | 0 | - | - | -
COc1cc(CCN=Cc2cccc(OC)c2O)c([N+](=O)[O-])cc1OC | - | 0 | - | - | -
CCNC(=O)OCCC12CC3CC(CC(C3)C1)C2 | + | 0 | 0 | 0 | 0
O=C(NN1C(=O)C2CC=C(Cl)CC2C1=O)c1ccncc1 (stereo not given) | + | 0 | 0 | 0 | ?
CCOC(=O)CCC(=O)NCc1ccc2c(c1)cc(C)n2C | + | 0 | 0 | 0 | 0
NC(=S)N=Nc1c(O)[nH]c2c(Cl)cc(Cl)cc12 | - | 0 | - | 45.2 | -
N#CC1=C2SCN(c3ccccc3)CN2C(=O)CC1c1c(Cl)cccc1Cl (stereo not given) | 0 | 0 | 0 | 0 | 0
COC(=O)c1cc2c(c3c4cc(OC)ccc4n(S(=O)(=O)c4cccc(C)c4)c13)C(=O)N(Cc1ccccc1OC)C2 | - | 0 | - | - | -
O=C(COC(=O)c1ccccc1NC(=O)c1ccco1)Nc1ncc(Cl)cc1Cl | 0 | 0 | 0 | 0 | 0
Cc1nc2cc(-c3ccsc3-n3c(C)ccc3C)[nH]n2c(=O)c1Cl | + | 0 | 0 | 0 | 85
Cc1ccc(C2CC(=O)N3CN(c4ccc(Br)cc4)CSC3=C2C#N)o1 (stereo not given) | + | 0 | 0 | 0 | 41.2

Screening data (PubChem)
